Test results as given in ChEMBL document CHEMBL3526018, “Metabolites of PPI-2458, a selective, irreversible inhibitor of methionine aminopeptidase-2: structure determination and in vivo activity” (Drug Metab Dispos, 2013).
The source made the active and inactive calls. No cut-off for these calls is given here.

Assays:
CYP3A4 (Homo sapiens) [1] = experiment: Ratio of Vmax to Km for human recombinant CYP3A4 assessed as ((3R,4S,5S,6R)-5-methoxy-4-((2R,3R)-2-methyl-3-(3-methylbut-2-en-1-yl)oxiran-2-yl)-1-oxaspiro[2.5]octan-6-yl ((R)-1-amino-3-hydroxy-3-methyl-1-oxobutan-2-yl)carbamate) formation; settings: recombinant enzyme
Rattus norvegicus [2] = experiment: Inhibition of MetAP2 level in Sprague-Dawley rat whole blood assessed as free enzyme level at 0.3 mg/kg, po by ELISA; type: functional, organism-based; design: dose 0.3 mg/kg
How it was run: (§1)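 Male Sprague-Dawley rats (200-225 g, n=3 per group) were dosed once IV at 0.3 mg/kg or PO at 0.3 or 3.0 mg/kg, in 11% HPCD in water. Blood, liver, lung, thymus and pooled non-mesenteric lymph nodes were taken at ~24 h and lysed or homogenized with NP-40. Free MetAP2 was measured by ELISA and expressed as % of vehicle.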

Liver [3] = experiment: Metabolic stability in mouse liver microsomes assessed as retention time of ((3R,4S,5S,6R)-4-((2R,3R)-3-((E)-4-hydroxy-3-methylbut-2-en-1-yl)-2-methyloxiran-2-yl)-5-methoxy-1-oxaspiro[2.5]octan-6-yl((R)-1-amino-3-methyl-1-oxobutan-2-yl)carbamate) at 5 mM by LC/MS analysis; type: ADME; settings: 5000 µM
How it was run: (§2)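 Liver microsomes (pooled male/female) in 100 mM KPO4 pH 7.4 with PPI-2458 (5 mM stock), pre-incubated 5 min at 37°C, then 10 mM NADPH added; 20 min at 37°C with shaking. Time-zero and no-NADPH controls. Quenched with CH3CN; supernatant dried and redissolved in water. Analysed by LC-MS, ESI+ full scan 300–800 amu, C18 column, 10→50% B gradient.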

CYP3A5 (Homo sapiens) [4] = experiment: Activity of human recombinant CYP3A5 assessed as ((3R,4S,5S,6R)-5-methoxy-4-((2R,3R)-2-methyl-3-(3-methylbut-2-en-1-yl)oxiran-2-yl)-1-oxaspiro[2.5]octan-6-yl ((R)-1-amino-3-hydroxy-3-methyl-1-oxobutan-2-yl)carbamate) formation per pmol of enzyme
Liver microsome [5] = experiment: Metabolic stability in rat liver microsomes assessed as retention time of ((3R,4S,5S,6R)-4-((2R,3R)-3-(((S)-3,3-dimethyloxiran-2-yl)methyl)-2-methyloxiran-2-yl)-5-methoxy-1-oxaspiro[2.5]octan-6-yl ((R)-1-amino-3-methyl-1-oxobutan-2-yl)carbamate) at 5 mM by LC/MS analysis; type: ADME; settings: 5000 µM
How it was run: as §2

[6] = AUC (0 to t hrs) in non-Hodgkin lymphoma patient at 15 mg, po alternate days for 21 days; type: ADME, organism-based; settings: human, in vivo
How it was run: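 Oral PPI-2458 given every other day to lymphoma patients. Plasma sampled pre-dose and at 15 min, 30 min, 1, 2, 3, 4, 6, 8, 24 and 48 h after the first dose. Parent and metabolites were measured by LC-MS/MS after protein precipitation, evaporation and reconstitution. CL/F was computed only for parent and summed analytes. For metabolites, t1/2 is an apparent first-phase value.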

[7] = Metabolic stability in monkey liver microsomes assessed as retention time of ((3R,4S,5S,6R)-4-((2R,3R)-3-(((R)-3,3-dimethyloxiran-2-yl)methyl)-2-methyloxiran-2-yl)-5-methoxy-1-oxaspiro[2.5]octan-6-yl ((R)-1-amino-3-methyl-1-oxobutan-2-yl)carbamate) at 5 mM by LC/MS analysis; type: ADME, Macaca mulatta; settings: rhesus monkey, 5000 µM
How it was run: as §2

Liver microsome [8] = experiment: Metabolic stability in human liver microsomes assessed as retention time of ((3R,4S,5S,6R)-5-methoxy-4-((2R,3R)-2-methyl-3-(3-methylbut-2-en-1-yl)oxiran-2-yl)-1-oxaspiro[2.5]octan-6-yl ((R)-1-amino-3-hydroxy-3-methyl-1-oxobutan-2-yl)carbamate) at 5 mM by LC/MS analysis; type: ADME; settings: 5000 µM
How it was run: as §2

Liver microsome [9] = experiment: Metabolic stability in rat liver microsomes assessed as retention time of ((3R,4S,5S,6R)-4-((2R,3R)-3-(((R)-3,3-dimethyloxiran-2-yl)methyl)-2-methyloxiran-2-yl)-5-methoxy-1-oxaspiro[2.5]octan-6-yl ((R)-1-amino-3-methyl-1-oxobutan-2-yl)carbamate) at 5 mM by LC/MS analysis; type: ADME; settings: 5000 µM
How it was run: as §2

Rattus norvegicus [10] = experiment: Inhibition of MetAP2 level in Sprague-Dawley rat lymph nodes assessed as free enzyme level at 0.3 mg/kg, iv by ELISA; type: functional, organism-based; design: dose 0.3 mg/kg
How it was run: as §1

Rattus norvegicus [11] = experiment: Inhibition of MetAP2 level in Sprague-Dawley rat liver assessed as free enzyme level at 3 mg/kg, po by ELISA; type: functional, organism-based; design: dose 3 mg/kg
How it was run: as §1

CYP3A5 (Homo sapiens) [12] = experiment: Activity of human recombinant CYP3A5 assessed as ((3R,4S,5S,6R)-4-((2R,3R)-3-((E)-4-hydroxy-3-methylbut-2-en-1-yl)-2-methyloxiran-2-yl)-5-methoxy-1-oxaspiro[2.5]octan-6-yl((R)-1-amino-3-methyl-1-oxobutan-2-yl)carbamate) formation per pmol of enzyme
CYP3A4 (Homo sapiens) [13] = experiment: Activity of human recombinant CYP3A4 assessed as ((3R,4S,5S,6R)-4-((2R,3R)-3-((E)-4-hydroxy-3-methylbut-2-en-1-yl)-2-methyloxiran-2-yl)-5-methoxy-1-oxaspiro[2.5]octan-6-yl((R)-1-amino-3-methyl-1-oxobutan-2-yl)carbamate) formation; settings: recombinant enzyme
CYP3A4 (Homo sapiens) [14] = experiment: Activity of human recombinant CYP3A4 assessed as ((3R,4S,5S,6R)-4-((2R,3R)-3-(((R)-3,3-dimethyloxiran-2-yl)methyl)-2-methyloxiran-2-yl)-5-methoxy-1-oxaspiro[2.5]octan-6-yl ((R)-1-amino-3-methyl-1-oxobutan-2-yl)carbamate) formation; settings: recombinant enzyme
CYP3A4 (Homo sapiens) [15] = experiment: Ratio of Vmax to Km for human recombinant CYP3A4 assessed as ((3R,4S,5S,6R)-4-((2R,3R)-3-((E)-4-hydroxy-3-methylbut-2-en-1-yl)-2-methyloxiran-2-yl)-5-methoxy-1-oxaspiro[2.5]octan-6-yl((R)-1-amino-3-methyl-1-oxobutan-2-yl)carbamate) formation; settings: recombinant enzyme
CYP3A5 (Homo sapiens) [16] = experiment: Activity of human recombinant CYP3A5 assessed as ((3R,4S,5S,6R)-4-((2R,3R)-3-(((R)-3,3-dimethyloxiran-2-yl)methyl)-2-methyloxiran-2-yl)-5-methoxy-1-oxaspiro[2.5]octan-6-yl ((R)-1-amino-3-methyl-1-oxobutan-2-yl)carbamate) formation; settings: recombinant enzyme
Cytochrome P450 3A4 = Cytochrome P450 3A4 (Homo sapiens, UniProt P08684); experiment: Inhibition of CYP3A4 activity in human liver microsomes assessed as dibenzo fluuorescene oxidation up to 40 uM; type: ADME
Sequence of Cytochrome P450 3A4 (P08684 whole entry): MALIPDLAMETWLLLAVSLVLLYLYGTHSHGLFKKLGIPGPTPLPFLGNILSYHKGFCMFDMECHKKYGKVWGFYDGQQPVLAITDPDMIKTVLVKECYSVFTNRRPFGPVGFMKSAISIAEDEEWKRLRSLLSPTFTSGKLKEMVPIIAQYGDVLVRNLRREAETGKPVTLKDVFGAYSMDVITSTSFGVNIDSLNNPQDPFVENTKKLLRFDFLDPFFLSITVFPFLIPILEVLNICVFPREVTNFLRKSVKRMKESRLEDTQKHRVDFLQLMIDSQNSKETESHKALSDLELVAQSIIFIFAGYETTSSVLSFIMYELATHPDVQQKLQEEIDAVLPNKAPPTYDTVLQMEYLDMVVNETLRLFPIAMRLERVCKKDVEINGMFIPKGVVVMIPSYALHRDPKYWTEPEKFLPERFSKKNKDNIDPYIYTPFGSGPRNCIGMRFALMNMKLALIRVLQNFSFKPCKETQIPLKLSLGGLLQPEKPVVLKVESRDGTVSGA

Liver [17] = experiment: Metabolic stability in rat liver S9 fraction assessed as retention time of glutathione conjugate at 5 mM by LC/MS analysis; type: ADME, subcellular; settings: s9, 5000 µM

SMILES: CO[C@@H]1[C@H](OC(=O)N[C@@H](C(N)=O)C(C)C)CC[C@]2(CO2)[C@H]1[C@@]1(C)O[C@@H]1CC=C(C)C [PPI-2458]
- Vmax/Km (CYP3A4 (Homo sapiens) [1]): 0.019 µL/min
- inhibition (Rattus norvegicus [2]): Active
- Drug metabolism (Liver [3]): metabolite_detected
- Vmax (CYP3A5 (Homo sapiens) [4]): 1.58 pmol/min
- Drug metabolism (Liver microsome [5]): metabolite_detected
- AUC(0-t) at 504 h [6]: 43.9 ng·h/mL
- Drug metabolism [7]: metabolite_detected
- Drug metabolism (Liver microsome [8]): metabolite_detected
- Drug metabolism (Liver microsome [9]): metabolite_detected
- inhibition (Rattus norvegicus [10]): Active
- inhibition (Rattus norvegicus [11]): Active
- Vmax (CYP3A5 (Homo sapiens) [12]): 0.8 pmol/min
- Km (CYP3A4 (Homo sapiens) [13]): 15 µM
- Km (CYP3A4 (Homo sapiens) [14]): 17 µM
- Vmax/Km (CYP3A4 (Homo sapiens) [15]): 0.09 µL/min
- Km (CYP3A5 (Homo sapiens) [16]): 17 µM
- inhibition (INH) (Cytochrome P450 3A4): Not Active
- Retention_time (Liver [17]): 20.8 min
